Test results taken from ChEMBL document CHEMBL1131336, “Synthesis and serotonin receptor affinities of a series of trans-2-(indol-3-yl)cyclopropylamine derivatives” (J Med Chem, 1998).
pKi: −log10 of the molar value.

Assays:
[1] = target: T1, 5-hydroxytryptamine receptor 1A (Rattus norvegicus, UniProt P19327); test: Binding affinity against the 5-hydroxytryptamine 1A receptor labelled with [3H]8-OH-DPAT in rat hippocampal homogenates; type: tissue-based, Hippocampus
T1 sequence (P19327 whole entry): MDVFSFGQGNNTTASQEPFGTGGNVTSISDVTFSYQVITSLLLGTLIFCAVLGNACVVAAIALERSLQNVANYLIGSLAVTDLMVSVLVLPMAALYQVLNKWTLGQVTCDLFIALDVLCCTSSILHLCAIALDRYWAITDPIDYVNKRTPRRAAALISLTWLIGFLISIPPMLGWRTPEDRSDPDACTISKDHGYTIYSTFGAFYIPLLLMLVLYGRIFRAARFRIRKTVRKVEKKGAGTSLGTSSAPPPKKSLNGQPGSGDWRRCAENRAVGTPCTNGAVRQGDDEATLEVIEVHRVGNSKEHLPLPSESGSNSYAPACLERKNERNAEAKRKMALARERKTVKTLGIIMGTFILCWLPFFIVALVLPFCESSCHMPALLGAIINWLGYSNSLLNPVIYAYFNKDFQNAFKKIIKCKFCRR
Procedure, shortened: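 Buffer is 50 mM Tris HCl pH 7.4 with 0.5 mM Na2EDTA, 0.1% Na ascorbate and pargyline. Triplicate tubes with 200-400 µg protein, 15 min at 37 °C, GF/C filtration. Nonspecific binding set with 10 µM 5-HT.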

[2] = target: 5-hydroxytryptamine receptor 2A (Homo sapiens, UniProt P28223); test: Binding affinity against the cloned human 5-hydroxytryptamine 2A receptor using [125I]DOI as the radioligand
5-hydroxytryptamine receptor 2A, sequence (P28223 whole entry): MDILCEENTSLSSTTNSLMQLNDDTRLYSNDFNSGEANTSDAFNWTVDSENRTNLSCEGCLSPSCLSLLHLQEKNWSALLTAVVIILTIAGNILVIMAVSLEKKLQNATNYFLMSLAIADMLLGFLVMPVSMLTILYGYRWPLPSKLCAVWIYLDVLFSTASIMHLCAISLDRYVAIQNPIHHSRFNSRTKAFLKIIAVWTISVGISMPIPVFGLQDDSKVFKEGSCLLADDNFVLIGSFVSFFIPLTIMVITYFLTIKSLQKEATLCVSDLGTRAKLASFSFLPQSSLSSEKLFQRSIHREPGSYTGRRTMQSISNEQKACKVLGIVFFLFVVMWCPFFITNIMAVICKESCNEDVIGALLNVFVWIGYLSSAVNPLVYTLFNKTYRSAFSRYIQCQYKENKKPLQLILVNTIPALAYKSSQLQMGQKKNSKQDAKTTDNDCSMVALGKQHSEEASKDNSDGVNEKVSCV
Procedure, shortened: (§1)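 AV12 hamster fibroblast membranes stably expressing the human receptor, with 0.07-0.15 nM [125I]DOI. Buffer is 10 µM pargyline, 9.75 mM MgCl2, 0.5 mM EDTA, 0.1% ascorbate and 50 mM Tris pH 7.4. Incubation 30 min at 37 °C with about 40 µg (5-HT2A) or 30 µg (5-HT2C) protein, then gamma counting. Nonspecific binding set with 1 µM ketanserin (2A) or 10 µM mianserin (2C).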

[3] = target: 5-hydroxytryptamine receptor 2B (Homo sapiens, UniProt P41595); test: Binding affinity against the cloned human 5-hydroxytryptamine 2B receptor using [3H]5-HT as the radioligand
5-hydroxytryptamine receptor 2B, sequence (P41595 whole entry): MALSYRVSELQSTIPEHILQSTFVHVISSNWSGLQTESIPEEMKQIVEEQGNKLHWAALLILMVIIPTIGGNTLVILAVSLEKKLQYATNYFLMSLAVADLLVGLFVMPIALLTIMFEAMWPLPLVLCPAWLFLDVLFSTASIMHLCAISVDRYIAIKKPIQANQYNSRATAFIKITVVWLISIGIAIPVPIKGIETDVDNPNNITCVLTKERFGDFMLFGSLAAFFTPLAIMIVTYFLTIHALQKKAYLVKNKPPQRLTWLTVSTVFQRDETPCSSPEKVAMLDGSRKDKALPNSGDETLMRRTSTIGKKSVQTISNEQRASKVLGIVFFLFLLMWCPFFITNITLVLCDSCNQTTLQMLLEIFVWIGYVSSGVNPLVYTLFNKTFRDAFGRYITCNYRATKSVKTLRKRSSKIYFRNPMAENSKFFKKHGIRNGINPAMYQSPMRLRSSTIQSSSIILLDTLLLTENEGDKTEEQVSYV
Procedure, shortened: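 Membranes come from AV12 hamster fibroblasts stably expressing the human receptor. About 2 nM [3H]-5-HT is used with drug dilutions spanning 6 log units, in 3 mM CaCl2, 10 µM pargyline, 50 mM Tris and 0.1% ascorbic acid, pH 7.4. Triplicate tubes with 100-150 µg protein, 15 min at 37 °C, PEI-soaked GF/B filtration. Nonspecific binding set with 10 µM 5-HT or 10 µM 1-naphthylpiperazine.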

[4] = target: T2, 5-hydroxytryptamine receptor 2C (Homo sapiens, UniProt P28335); test: Binding affinity against the cloned human 5-hydroxytryptamine 2C receptor using [125I]DOI as the radioligand; procedure, shortened: as §1
T2 sequence (P28335 whole entry): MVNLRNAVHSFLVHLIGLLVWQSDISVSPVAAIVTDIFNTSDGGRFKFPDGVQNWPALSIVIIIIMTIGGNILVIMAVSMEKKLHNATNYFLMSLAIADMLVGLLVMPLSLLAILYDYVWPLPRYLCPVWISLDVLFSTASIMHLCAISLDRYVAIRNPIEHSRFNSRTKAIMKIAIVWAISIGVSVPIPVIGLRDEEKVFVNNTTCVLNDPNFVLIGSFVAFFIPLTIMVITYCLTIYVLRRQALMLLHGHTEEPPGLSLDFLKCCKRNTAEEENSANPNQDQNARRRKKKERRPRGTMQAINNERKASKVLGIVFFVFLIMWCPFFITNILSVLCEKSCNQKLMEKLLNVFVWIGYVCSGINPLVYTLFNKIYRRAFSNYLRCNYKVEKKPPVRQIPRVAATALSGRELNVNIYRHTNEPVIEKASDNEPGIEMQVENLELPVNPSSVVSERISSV

Structure (SMILES)	pKi [1]	pKi [2]	pKi [3]	pKi [4]
COc1ccc2[nH]cc(C3CC3N)c2c1 (stereo not drawn)	7.40	7.51	7.42	7.75
NC1CC1c1c[nH]c2ccc(F)cc12 (stereo not drawn)	6.59	7.99	8.24	8.72
COc1cccc2[nH]cc(C3CC3N)c12 (stereo not drawn)		7.34	7.19	7.93
CC(CN)c1c[nH]c2ccccc12 (stereo not drawn)		7.39	7.06	8.03
COc1ccc2[nH]cc(C(C)CN)c2c1 (stereo not drawn)		8.66	8.08	9.00
N[C@H]1C[C@@H]1c1c[nH]c2ccccc12	6.09	6.88	7.03	7.67
N[C@@H]1C[C@H]1c1c[nH]c2ccccc12	6.59	7.01	7.23	7.36
NC1CC1c1c[nH]c2ccccc12 (racemic)		6.79	7.23	7.52
